This is an account of results in ChEMBL document CHEMBL1123860, “C1- and C3-methyl-substituted derivatives of 7-hydroxy-2-(di-n-propylamino)tetralin: activities at central dopamine receptors” (1987).

“And” between values parts separate entries of the source, which are not always exact repeats. Identical values can stand only once. The source made the active and inactive calls. No cut-off for these calls is given here.

The species entered for assay [1] is Rattus norvegicus. Nature of the assay: Tested for locomotor activity by measuring accumulated counts/30 min in reserpine-pretreated rats. The format is functional. A digest of the protocol: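 Rats given reserpine 5 mg/kg sc 18 h beforehand, then test drug sc immediately before the session. Motor activity recorded by photocell motility meter as accumulated counts over 30 min, mean ± SEM (n = 3–4). Reserpine controls were used; Student's t test. Injection volume 5 mL/kg at roughly neutral pH.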

Assay [2] is filed under the species Rattus norvegicus. Description: Tested for locomotor activity by measuring accumulated counts/30 min in reserpine-non-pretreated rats. The format is functional. A digest of the protocol: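 Nonpretreated rats were injected with test drug 5 min before a photocell motility session, and counts were accumulated over 30 min. Activity expressed as percent of saline controls, mean ± SEM (n = 3–5), compared by Student's t test. Injections were 5 mL/kg at approximately neutral pH.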

The species entered for assay [3] is Rattus norvegicus. Nature of the assay: Effect on half-maximal decrease of DOPA formation in rat limbic regions; In active (no significant effect […]). As to conditions: Limbic system. The format is functional.
Assay [4] is filed under the species Rattus norvegicus. Description: Effect on half-maximal decrease of DOPA formation in rat striatal regions; In active (no significant effect […]). The format is functional, organism-based.
The species named for assay [5] is Rattus norvegicus. Description: Effect on half-maximal decrease of DOPA formation in rat striatal regions. The format is functional.
The species entered for assay [6] is Rattus norvegicus. Nature of the assay: Effect on half-maximal decrease of DOPA formation in rat limbic regions. As to conditions: Limbic system. The format is functional.
The test system of assay [7] is Rattus norvegicus. Description: Effect on half-maximal decrease of DOPA formation in rat limbic regions; In active (no significant decrease at […] sc). The format is functional, organism-based. The note with it: Limbic system.

As to `CCCN(CCC)[C@@H]1CCc2ccc(O)cc2C1C` (single isomer, unassigned; 6) [listing 1 of 2 here], the No. of counts is 14 counts/30 min and 17 counts/30 min in assay [1]; 126% and 136% in assay [2].
In general, ED50 refers to the dose at which the effect has come halfway, by size or by number of responders. Take `CCCN[C@@H]1CCc2ccc(O)cc2C1C` (single isomer, unassigned; (-)) [listing 1 of 2 here]: the ED50 entry in assay [3] and in assay [4] was “inactive” each time.
With `CCCN[C@@H]1CCc2ccc(O)cc2C1C` (single isomer, unassigned; (-)) [listing 2 of 2 here], in assay [1], the No. of counts is 8 counts/30 min.
Turning to `CCCN(CCC)[C@@H]1CCc2ccc(OC)cc2C1C` (single isomer, unassigned; 9) [listing 1 of 2 here], the figures for the ED50 in assay [3] (ip) and in assay [5] were 0.9 µmol/kg and 1.3 µmol/kg, respectively. Besides, the No. of counts in assay [2] is 38% and 28%.
As for `CCCN(CCC)[C@@H]1CCc2ccc(O)cc2C1C` (single isomer, unassigned; 6) [listing 2 of 2 here], the ED50 entry in assay [3] and in assay [4] was “inactive” throughout.
Consider `CN1CCc2cccc3c2[C@H]1Cc1ccc(O)c(O)c1-3` [APOMORPHINE], for which the ED50 in assay [6] and in assay [5] was 0.04 µmol/kg in each case. The No. of counts in assay [1] turned out to be 366 counts/30 min; in assay [2], 227%.
Turning to `CCCN(CCC)[C@@H]1CCc2ccc(OC)cc2C1C` (single isomer, unassigned; 9) [listing 2 of 2 here], the ED50 result in assay [3] and in assay [4] was “inactive” in each case.
Consider `CCCN(CCC)[C@@H]1CCc2ccc(OC)cc2C1C` (single isomer, unassigned; 5) [listing 1 of 2 here], for which the No. of counts in assay [1] was 4 counts/30 min; in assay [2], 109% and 92%.
With `CCCN(CCC)[C@H]1Cc2cc(O)ccc2C[C@@H]1C`, the ED50 entry in assay [3] and in assay [4] was “inactive” each time. Moreover, the results for the No. of counts in assay [1] and in assay [2] were 35 counts/30 min and 89%, respectively.
Regarding `CCCN(CCC)[C@@H]1CCc2ccc(O)cc2C1C` (single isomer, unassigned; 10) [listing 1 of 2 here], in assay [1], the No. of counts is 50 counts/30 min and 20 counts/30 min.
`CCCN(CCC)[C@H]1Cc2cc(O)ccc2C[C@H]1C`: the ED50 entry in assay [3] and in assay [4] was “inactive” in each case. Further, the ED50 turned out to be 11 µmol/kg in assay [6] and 7.5 µmol/kg in assay [5]. Besides, the No. of counts in assay [1] came to 331 counts/30 min; in assay [2], 119%.
Regarding `CCCN[C@H]1Cc2cc(OC)ccc2CC1C` (stereo partly specified), the ED50 result in assay [3] and in assay [4] was “inactive” each time. For the same compound, the No. of counts in assay [2] was 128%.
`CCCN(CCC)[C@H]1Cc2cc(OC)ccc2CC1C` (stereo partly specified): the ED50 result in assay [3] and in assay [4] was “inactive” in each case. For the same compound, the No. of counts in assay [2] was 96%.
Consider `CCCN(CCC)[C@@H]1CCc2ccc(OC)cc2C1C` (single isomer, unassigned; 5) [listing 2 of 2 here], for which the ED50 entry in assay [3], in assay [7] and in assay [4] was “inactive” throughout.
In the case of `CCCN(CCC)[C@@H]1CCc2ccc(O)cc2C1`, the ED50 in assay [6] and in assay [5] was 0.01 µmol/kg throughout. For the same compound, the No. of counts in assay [1] is 46 counts/30 min.
For the compound `O=C(CCCN1CCC(O)(c2ccc(Cl)cc2)CC1)c1ccc(F)cc1` [HALOPERIDOL], the ED50 result in assay [3] and in assay [4] was “inactive” throughout. For the same compound, the ED50 in assay [6] and in assay [5] was 0.19 µmol/kg each time. For the same compound, the No. of counts in assay [2] was 3%.
For `CCCN(CCC)[C@@H]1CCc2ccc(O)cc2C1C` (single isomer, unassigned; 10) [listing 2 of 2 here], the ED50 result in assay [3] and in assay [4] was “inactive” throughout.
For `CCCN[C@@H]1CCc2ccc(O)cc2C1C` (single isomer, unassigned; (+)), the values for the ED50 in assay [6] and in assay [5] were 1.4 µmol/kg and 1.2 µmol/kg, respectively. In addition, in assay [1], the No. of counts was 59 counts/30 min.
